Data set [1] concerns Mus musculus. The data set is described as follows: Dose normalized AUC in mouse at 10 mg/kg, po. It is filed as ADME, organism-based. Also noted: dose 10 mg/kg, route oral. The settings on record: in vivo. The method, boiled down: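 Mouse oral PK screen by cassette dosing at 10 mg/kg, three animals per cassette. AUC is dose-normalized.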
Data set [2] has as its target T1, C-C chemokine receptor type 2 (Homo sapiens, UniProt P41597). Kind of data set: Displacement of [125I]MCP1 from CCR2 in human PBMC after 30 mins by gamma counter.
Target sequence in this assay (P41597 whole entry): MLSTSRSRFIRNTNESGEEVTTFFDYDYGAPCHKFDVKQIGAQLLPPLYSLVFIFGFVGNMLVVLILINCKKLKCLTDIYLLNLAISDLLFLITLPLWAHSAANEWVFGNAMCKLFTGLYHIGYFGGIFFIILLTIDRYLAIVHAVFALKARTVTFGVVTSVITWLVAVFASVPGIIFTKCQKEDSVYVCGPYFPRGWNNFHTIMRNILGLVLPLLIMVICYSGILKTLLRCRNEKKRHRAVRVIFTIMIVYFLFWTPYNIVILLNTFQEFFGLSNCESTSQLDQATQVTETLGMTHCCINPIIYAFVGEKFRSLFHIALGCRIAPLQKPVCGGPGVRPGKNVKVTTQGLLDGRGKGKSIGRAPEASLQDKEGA
Data set [3] concerns the target T1, C-C chemokine receptor type 2. Kind of data set: Displacement of [125I]MCP1 from CCR2 in human PBMC at 1 uM after 30 mins by gamma counter.
Target sequence in this assay (P41597 whole entry, looked up): as the sequence (P41597 whole entry) above
For data set [4], the target named is C-C chemokine receptor type 2 (Mus musculus, UniProt P51683). The data set is described as follows: Displacement of [125I]MCP1 from mouse CCR2 after 30 mins by gamma counter.
Chain of C-C chemokine receptor type 2 (Mus musculus, UniProt P51683) (P51683 whole entry): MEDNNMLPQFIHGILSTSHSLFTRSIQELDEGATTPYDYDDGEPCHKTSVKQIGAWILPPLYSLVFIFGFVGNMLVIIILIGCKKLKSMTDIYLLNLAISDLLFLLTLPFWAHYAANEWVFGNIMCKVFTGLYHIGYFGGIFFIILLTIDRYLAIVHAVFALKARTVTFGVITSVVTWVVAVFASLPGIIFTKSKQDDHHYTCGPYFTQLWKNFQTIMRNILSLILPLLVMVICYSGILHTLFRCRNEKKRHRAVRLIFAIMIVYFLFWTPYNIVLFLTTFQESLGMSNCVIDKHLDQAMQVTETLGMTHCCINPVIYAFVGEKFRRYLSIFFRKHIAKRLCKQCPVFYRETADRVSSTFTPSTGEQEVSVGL

Broadly, the IC50 is the concentration at which inhibition is half-maximal. A high value points to weaker potency. As for `O=C(CNC(=O)c1cccc(C(F)(F)F)c1)N[C@@H]1CCN([C@H]2CC[C@@](O)(c3cnccn3)CC2)C1`, in data set [1], the AUC/dose was 1550 nM·h. The IC50 in data set [2] was found to be 10.9 nM.

As a reminder, the inhibition is how much of the control response was suppressed. A high value points to strong suppression. `O=C(CNC(=O)c1cccc(C(F)(F)F)c1)N[C@@H]1CCN([C@H]2CC[C@](O)(c3ccncc3)CC2)C1` (mixture of isomers) registered an inhibition in data set [3] of less than 50%.

With `Cc1ccc([C@]2(O)CC[C@H](N3CC[C@@H](NC(=O)CNC(=O)c4cccc(C(F)(F)F)c4)C3)CC2)cc1`, the values for the IC50 in data set [4] and in data set [2] were 18 nM and 1 nM, respectively.

Take `O=C(CNC(=O)c1cccc(C(F)(F)F)c1)N[C@@H]1CCN([C@H]2CC[C@@](O)(c3cccnc3)CC2)C1`: the AUC/dose in data set [1] was 50 nM·h. The molecule further came in with an IC50 in data set [2] of 2.6 nM.

In the case of `O=C(CNC(=O)c1cccc(C(F)(F)F)c1)N[C@@H]1CCN([C@H]2CC[C@](O)(c3ccncn3)CC2)C1`, the inhibition in data set [3] is less than 50%.

`O=C(CNC(=O)c1cccc(C(F)(F)F)c1)N[C@@H]1CCN([C@H]2CC[C@@](O)(c3ncccn3)CC2)C1` showed an AUC/dose in data set [1] of 1442 nM·h. Further, the IC50 in data set [2] was 10.3 nM.

On to `O=C(CNC(=O)c1cccc(C(F)(F)F)c1)N[C@@H]1CCN([C@H]2CC[C@@](O)(c3ccnnc3)CC2)C1`, for which the AUC/dose in data set [1] stood at 80 nM·h. The molecule also registered an IC50 in data set [2] of 4.9 nM.

`O=C(CNC(=O)c1cccc(C(F)(F)F)c1)N[C@@H]1CCN([C@H]2CC[C@@](O)(c3cccnn3)CC2)C1`: in data set [1], the AUC/dose is 155 nM·h. The IC50 in data set [2] came out at 7.3 nM.

Turning to `Cc1ccc([C@]2(O)CC[C@H](N3CC[C@@H](NC(=O)CNC(=O)c4cccc(C(F)(F)F)c4)C3)CC2)cn1`, the AUC/dose in data set [1] amounted to 127 nM·h. The molecule further had an IC50 in data set [2] of 2.4 nM.

As for `O=C(CNC(=O)c1cccc(C(F)(F)F)c1)N[C@@H]1CCN([C@H]2CC[C@](O)(c3ccnnc3)CC2)C1`, the inhibition in data set [3] was less than 50%.

As for `O=C(CNC(=O)c1cccc(C(F)(F)F)c1)N[C@@H]1CCN([C@H]2CC[C@](O)(c3cccnn3)CC2)C1`, the inhibition in data set [3] is less than 50%.

Molecule `Cc1ccc([C@]2(O)CC[C@@H](N3CC[C@@H](NC(=O)CNC(=O)c4cccc(C(F)(F)F)c4)C3)CC2)cn1` yielded an inhibition in data set [3] of less than 50%.

For the molecule `O=C(CNC(=O)c1cccc(C(F)(F)F)c1)N[C@@H]1CCN([C@H]2CC[C@](O)(c3ncccn3)CC2)C1`, the inhibition in data set [3] was less than 50%.

Molecule `COc1ccc([C@]2(O)CC[C@@H](N3CC[C@@H](NC(=O)CNC(=O)c4cccc(C(F)(F)F)c4)C3)CC2)cn1` yielded an inhibition in data set [3] of less than 50%.

`CCOc1ccc([C@]2(O)CC[C@H](N3CC[C@@H](NC(=O)CNC(=O)c4cccc(C(F)(F)F)c4)C3)CC2)cn1` yielded an AUC/dose in data set [1] of 287 nM·h. In data set [2], this molecule registered an IC50 of 3.2 nM.

Take `O=C(CNC(=O)c1cccc(C(F)(F)F)c1)N[C@@H]1CCN([C@H]2CC[C@](O)(c3cccnc3)CC2)C1`: the inhibition in data set [3] was less than 50%.

As for `O=C(CNC(=O)c1cccc(C(F)(F)F)c1)N[C@@H]1CCN([C@H]2CC[C@](O)(c3ccccn3)CC2)C1`, the inhibition in data set [3] was less than 50%.

In turn, `O=C(CNC(=O)c1cccc(C(F)(F)F)c1)N[C@@H]1CCN([C@H]2CC[C@](O)(c3cncnc3)CC2)C1` had an inhibition in data set [3] of less than 50%.

As to `O=C(CNC(=O)c1cccc(C(F)(F)F)c1)N[C@@H]1CCN([C@H]2CC[C@@](O)(c3ccncc3)CC2)C1`, in data set [1], the AUC/dose was determined as 100 nM·h. For the same molecule, the IC50 in data set [2] is 4.3 nM.

`O=C(CNC(=O)c1cccc(C(F)(F)F)c1)N[C@@H]1CCN([C@H]2CC[C@@](O)(c3ccncn3)CC2)C1` returned an AUC/dose in data set [1] of 930 nM·h. The same molecule had an IC50 in data set [2] of 7.8 nM.

Take `Cc1ccc([C@]2(O)CC[C@H](N3CC[C@H](NC(=O)CNC(=O)c4cccc(C(F)(F)F)c4)C3)CC2)cc1`: the IC50 in data set [2] is more than 1000 nM.

Regarding `CCOc1ccc([C@]2(O)CC[C@@H](N3CC[C@@H](NC(=O)CNC(=O)c4cccc(C(F)(F)F)c4)C3)CC2)cn1`, the inhibition in data set [3] was less than 50%.

In data set [1], `O=C(CNC(=O)c1cccc(C(F)(F)F)c1)N[C@@H]1CCN([C@H]2CC[C@@](O)(c3ccccn3)CC2)C1` registered an AUC/dose of 2812 nM·h. Also, the IC50 in data set [2] stood at 3.2 nM.

The molecule `O=C(CNC(=O)c1cccc(C(F)(F)F)c1)N[C@@H]1CCN([C@H]2CC[C@](O)(c3cnccn3)CC2)C1` showed an inhibition in data set [3] of less than 50%.

Turning to `O=C(CNC(=O)c1cccc(C(F)(F)F)c1)N[C@@H]1CCN([C@H]2CC[C@@](O)(c3cncnc3)CC2)C1`, the IC50 in data set [2] was 14 nM.

The values above are taken from ChEMBL document CHEMBL1949557, “Discovery of INCB3284, a Potent, Selective, and Orally Bioavailable hCCR2 Antagonist” (ACS Med Chem Lett, 2011).
